Assay outcomes: PubChem BioAssay, several laboratories
Shown are actives, neighbours in structure and some others; about 2.5% of the full set was active somewhere.
MsrA act: activators of bovine methionine sulfoxide reductase A; AID 602163; activation, % at 10.6 µM; 0.3% of 360,000 active; purified bovine MsrA, absorbance read-out; in the data active means activation above about 7.5%;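 further: 0% = vehicle and 100% = reference activator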
NadD inh: inhibitors of Staphylococcus aureus NadD; 0.78% of 360,000 active; purified NadD enzyme, colorimetric absorbance read-out; inhibition, % at 20 µM; in the data active means inhibition above about 26%
NR2E3 ag-1: agonists of human nuclear receptor NR2E3; Q9Y5X4; GST-NR2E3/biotin-RetCOR TR-FRET, 1536-well; inhibition of corepressor binding, % at 4.78 µM; 0.12% of 320,000 active; AID 2300;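 active means percent inhibition above the cutoff of mean plus 3 SD of all tested compounds, set per screening campaign, cut at about 20% in these data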;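 further: 0% = DMSO wells and 100% = biotin wells as full block of FRET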
Target sequence (Q9Y5X4 whole entry, looked up): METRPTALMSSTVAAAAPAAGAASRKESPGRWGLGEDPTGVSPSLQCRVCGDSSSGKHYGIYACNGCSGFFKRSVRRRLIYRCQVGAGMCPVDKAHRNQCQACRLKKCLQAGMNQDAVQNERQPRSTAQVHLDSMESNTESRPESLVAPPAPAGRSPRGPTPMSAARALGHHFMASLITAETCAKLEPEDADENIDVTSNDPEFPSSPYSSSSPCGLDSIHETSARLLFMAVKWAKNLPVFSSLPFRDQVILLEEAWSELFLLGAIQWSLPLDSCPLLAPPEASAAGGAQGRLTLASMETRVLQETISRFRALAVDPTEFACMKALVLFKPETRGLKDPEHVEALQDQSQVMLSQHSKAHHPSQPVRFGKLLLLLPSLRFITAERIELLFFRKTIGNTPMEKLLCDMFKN
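Material: NR2E3–RetCOR corepressor complex | Quantity: 1.35 nM GST-tagged NR2E3 final | Schedule: 5 h at 4 °C | Replication: Singlicate compound wells | Reagent: RetCOR corepressor, biotinylated, 7 nM | Controls: Biotin wells as high control, 0.6% DMSO wells as low control | Signal: TR-FRET, Eu(K)-anti-GST donor, streptavidin-D2 acceptor, ex 340, em 617/671 nm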
NR2E3 ag-2: human photoreceptor-specific nuclear receptor agonism. Q9Y5X4. CHO-S Gal4-NCOR/VP16-NR2E3 two-hybrid, luciferase. inhibition of corepressor binding, % at 3.98 µM. 0.35% of 360,000 active. AID 602229;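 active means inhibition above the mean of all tested compounds plus 3 SD, cut at about 70% in these data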;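 further: 0% = DMSO with NR2E3 transfected cells and 100% = cells lacking NR2E3 construct; higher means lower luciferase signal from less NR2E3 corepressor binding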
GalR3 antag: blocks the human galanin receptor 3; O60755; HEK293 GalR3-CNG cAMP membrane potential fluorescence; galR3 body fused to GalR1 C-terminus; inhibition, % at 3 µM; 0.44% of 360,000 active;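 active means inhibition above the screen-wide average plus 3 SD, cut at about 13% in these data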;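 further: forskolin and galanin both at EC90 stimulate the cells; cAMP rise reported by CNG channel membrane potential dye signal; 0% = forskolin plus galanin with DMSO and 100% = forskolin alone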
Target sequence (O60755 1-299 limits assumed): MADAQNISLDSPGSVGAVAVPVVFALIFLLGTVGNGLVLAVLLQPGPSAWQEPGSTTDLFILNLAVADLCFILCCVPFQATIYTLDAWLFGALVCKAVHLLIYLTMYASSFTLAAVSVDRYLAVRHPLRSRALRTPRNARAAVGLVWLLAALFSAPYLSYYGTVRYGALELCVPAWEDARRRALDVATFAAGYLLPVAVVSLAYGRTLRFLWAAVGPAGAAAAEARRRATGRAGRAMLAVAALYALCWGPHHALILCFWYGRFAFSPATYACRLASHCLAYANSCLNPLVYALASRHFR
MsrA inhibitor: bovine MsrA inhibition; purified bovine MsrA, absorbance read-out; inhibition, % at 15.5 µM; 0.75% of 360,000 active; in the data active means inhibition above about 4.5%;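 further: 0% = vehicle wells with enzyme and 100% = reference inhibitor wells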
MsrA act confirm: confirmation of bovine methionine sulfoxide reductase A activators; purified bovine MsrA, absorbance read-out; shares compounds with MsrA act; activation, % at 10.6 µM; 12% of 1,000 active; in the data active means activation above about 4%;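 further: enzyme coupled to thioredoxin and thioredoxin reductase with NADPH; 0% = vehicle wells and 100% = reference activator wells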
* = called active by the depositor; · = no result shown.

SMILES | MsrA act | NadD inh | NR2E3 ag-1 | NR2E3 ag-2 | GalR3 antag | MsrA inhibitor | MsrA act confirm
CCC(=O)NNc1ncnc2c1cnn2-c1cccc(C)c1 | -3.3 | 0.3 | -1.6 | 3.7 | -7.1 | 1.4 | ·
Cc1ccc(C(=O)OCC(=O)Nc2ccc(F)c(Cl)c2)o1 | -5.3 | -5.6 | 2.4 | -17.3 | -3.7 | 0.1 | ·
O=c1c2ccccc2sn1-c1ccccc1F | 6.0 | 8.1 | · | -21.6 | -6.3 | -0.1 | ·
O=C1Nc2cc(C(=O)NCCCN3CCCC3)ccc2S/C1=C/c1cccc(Cl)c1 | 0.3 | -1.4 | · | 13.6 | -5.7 | -1.2 | ·
COC(=O)CCC/C=C1/SCC(NC(=O)c2ccccc2)C1O (stereo unspecified) | -6.2 | -1.6 | 2.9 | -13.9 | 3.8 | 0.5 | ·
Nc1ccccc1SSc1ccccc1N | 11.2* | 4.5 | -6.4 | -51.8 | -9.9 | 0.4 | 3.9
O=C(NCc1ccccc1F)C1CC(=O)N(c2ccc3c(c2)OCCO3)C1 (stereo unspecified) | 9.5* | -1.0 | -0.6 | -8.1 | -1.5 | -0.4 | -1.8
CCOC(=O)c1cnc2nc(COc3ccccc3)[nH]n2c1=O | 11.8* | -0.4 | -1.9 | -20.2 | -5.2 | -1.2 | -2.9
N#Cc1c(N)n(-c2ccccc2)c(=O)c2cc([N+](=O)[O-])ccc12 | -2.1 | -0.3 | 3.8 | -8.6 | -6.0 | 1.0 | ·
CCOc1ccc(N(CC(=O)NC2CCCC2)C(=O)CCC(=O)Nc2nccs2)cc1 | -2.6 | -11.2 | 2.5 | -11.3 | -8.4 | -0.2 | ·
COc1ccc(C(=O)Nc2c(Cl)cc(Cl)cc2C(=O)NCCN2CCOCC2)cc1 | 0.9 | 0.8 | 1.7 | -28.7 | -3.9 | 0.6 | ·
O=C(c1cccc(-c2cncc3nccn23)c1)N1CCOCC1 | -4.2 | -1.3 | · | -8.6 | -4.7 | 0.2 | ·
Cc1cc(C)nc(SCc2ccc(C(=O)N/N=C/c3cccc(O)c3O)cc2)n1 | -5.1 | 23.7 | -1.4 | -10.3 | 4.5 | 1.1 | ·
CS(=O)(=O)c1ccc(C(=O)NCC(c2ccco2)N2CCCCC2)cc1 (stereo unspecified) | 6.2 | -5.7 | -3.9 | -2.4 | 4.4 | -0.3 | ·
N#CCC(=O)N1CC2(CC(c3cccc(NC(=O)COc4ccc(Cl)cc4)c3)=NO2)C[C@@H]1C(N)=O (stereo partly specified) | -0.5 | 7.8 | 6.4 | 0.5 | -2.9 | 0.9 | ·
CN(C)S(=O)(=O)c1ccc(Cl)c(NC(=O)COC(=O)CNS(=O)(=O)c2c(F)cccc2F)c1 | 8.8* | -5.3 | · | 2.8 | -2.0 | -0.5 | 0.7
NC(=S)NN=C1CSSC1 | 14.5* | 7.0 | · | 18.5 | · | · | 23.4*
COc1cc(CNCCc2ccc(S(N)(=O)=O)cc2)ccc1OCc1ccc(Cl)cc1 | -0.9 | 9.1 | -2.1 | -13.9 | -9.6 | -0.3 | ·
O=C(CSc1nc(-c2ccccc2)nc2ccccc12)Nc1nccs1 | -1.4 | 6.1 | -21.4 | -9.8 | -4.3 | 0.7 | ·
Cc1cccc(NC(=O)c2c(C)cc(=O)oc2C)n1 | 13.7* | 4.0 | -1.6 | -13.1 | -2.5 | 0.1 | 0.0
CCOC(=O)[C@H]1[C@H]2COc3ccc(OC)cc3[C@@H]2N2C(=O)CN(Cc3ccc(C)cc3)C(=O)[C@@]12C | 14.0* | -5.3 | -5.0 | -18.0 | -2.8 | 0.2 | 0.2
CCOC(=O)C1CCCN(C/C=C/c2ccccc2[N+](=O)[O-])C1 (stereo unspecified) | 7.9* | -3.8 | 3.8 | 6.1 | -6.3 | -0.4 | -1.0
O=C(O)c1ccc(COc2ccccc2/C=C2\NC(=O)N(Cc3ccccc3F)C2=O)cc1 | -4.8 | 21.2 | -1.4 | -25.8 | -5.5 | 3.5 | ·
COc1ccc(N2CCN(Cc3cc4c(cc3O)CCC4)CC2)cc1 | 14.2* | -10.2 | -4.5 | 5.4 | -2.8 | 1.0 | -0.2
CN(C)c1nc(OCCNC(=O)Nc2ccccc2)nc(N2CCOCC2)n1 | 15.6* | -4.3 | · | 7.6 | -1.7 | -0.2 | -0.9
SMILES | MsrA act | NadD inh | NR2E3 ag-1 | NR2E3 ag-2 | GalR3 antag | MsrA inhibitor | MsrA act confirm
N#CC1=C(N)Oc2c(oc(CO)cc2=O)C12C(=O)Nc1ccc(Cl)cc12 (stereo unspecified) | -8.0 | -2.0 | -0.9 | 17.1 | -4.0 | 0.7 | ·
CC[C@H](C)[C@@H](C(=O)NCCCCCCCCCCC(=O)N1CCNCC1)n1cc(CCCCN=C(N)N)nn1 | 9.3* | -6.0 | -1.7 | -13.5 | -6.0 | 0.3 | -0.3
Cc1ccc(NC(=O)C(C)c2ccc([N+](=O)[O-])cc2)cc1Cl (stereo unspecified) | 20.2* | -7.1 | 3.2 | 8.0 | -2.9 | -1.0 | 0.0
O=C(OCC(=O)c1c[nH]c2ccccc12)c1ccc([N+](=O)[O-])s1 | 16.4* | -6.4 | 2.6 | -11.5 | -3.7 | 3.8 | 6.6*
OCC[C@@H]1C[C@H](O)[C@@H](O)[C@]2(CCc3ccccc3O2)O1 | -2.3 | 2.1 | 1.4 | -30.7 | -1.3 | 0.4 | ·
CC(=O)NC(Cc1ccccc1C)C(=O)NC1CCN(c2nnnn2-c2ccccc2)CC1 (stereo unspecified) | 11.6* | -3.2 | -0.1 | -3.3 | -4.9 | 0.7 | -0.8
COc1cc(OC)cc(C(=O)NCC(=O)NCCN2C(=O)S/C(=C\c3ccccc3Cl)C2=O)c1 | -1.7 | -0.7 | 1.0 | 30.5 | -4.8 | 0.2 | ·
Cc1cccc(/C=C2/Sc3ccc(C(=O)NCCN4CCCC4)cc3NC2=O)c1 | 1.1 | 11.7 | -0.1 | -34.3 | -5.8 | 2.0 | ·
O=C(NNC(=O)C1CCN(S(=O)(=O)c2ccc(Cl)cc2)CC1)c1ccncc1 | -13.0 | 2.0 | -0.9 | 29.2 | -1.6 | 1.6 | ·
COc1ccc(NS(=O)(=O)c2cc(C)ccc2NC(=O)c2cc(C)oc2C)cc1 | 9.3* | -5.9 | 1.7 | 10.3 | -7.5 | -0.7 | -0.7
O=C(Nc1ccc(Br)cc1)C1CCCN(S(=O)(=O)c2cccnc2)C1 (stereo unspecified) | -2.1 | 2.8 | -2.4 | -24.3 | 5.1 | 1.0 | ·
CC1CS(=O)(=O)CCN1N=Cc1ccc([N+](=O)[O-])o1 (stereo unspecified) | 10.3* | -3.0 | 5.1 | -11.4 | -3.6 | 0.3 | -1.7
Cc1ccc(S(=O)(=O)N2[C@@H](c3ccc(Br)cc3)C(C(=O)O)=CC[C@H]2c2ccc(C(C)C)cc2)cc1 | -5.8 | 23.3 | · | -11.2 | -3.8 | -0.5 | ·
COc1cc(OC)c(C(=O)NC23CC4CC(CC(C4)C2)C3)cc1OC | 9.2* | 0.8 | 1.4 | -16.8 | -11.9 | -0.1 | -3.7
Cn1c(-c2ccncc2)nc2ccccc21 | -2.4 | 5.8 | -5.6 | -4.4 | 0.3 | 0.7 | ·
O=C(C(=O)N1CCCC1)c1c[nH]c2ccccc12 | 2.6 | -6.6 | -1.0 | -18.2 | -8.8 | 1.3 | ·
CC(=O)Nc1ccc(S(=O)(=O)NCC(CCC(=O)O)C(F)(F)F)cc1 (stereo unspecified) | -5.0 | -3.3 | -1.1 | 23.9 | -0.5 | -1.0 | ·
FC(F)(F)c1cc(Oc2ccccc2)nc(-c2ccccn2)n1 | 9.7* | 0.7 | 0.7 | 1.1 | -4.3 | -0.5 | -3.0
OC(C#CCN1CCOCC1)(c1ccccc1)C1CC1 (stereo unspecified) | -2.4 | 6.8 | 1.4 | 3.4 | 3.3 | -0.1 | ·
O=C(C1CC(=O)N(c2ccc3c(c2)OCCO3)C1)N1CCN(c2ccccc2)CC1 (stereo unspecified) | 9.4* | -1.9 | -5.6 | 10.0 | -5.4 | -0.1 | 0.4
N/C(=N\OC(=O)/C=C/c1ccccc1)c1ccccn1 | -4.1 | 5.3 | -1.8 | -169.2 | -3.1 | -0.2 | ·
CN(C)c1cccc(NC(=O)C2(C)Cc3c(-c4cccnc4)ccnc3O2)c1 (stereo unspecified) | -1.6 | -0.4 | · | -42.4 | -5.4 | 1.5 | ·
O=C1C2C3C=CC(CC3)C2C(=O)N1/N=C/c1ccc(O)c(O)c1 (stereo unspecified) | -2.9 | 1.1 | -0.4 | -3.3 | 0.3 | 1.9 | ·
Cn1c(-c2sccc2OCc2ccc(Cl)cc2Cl)n[nH]c1=S | 16.7* | 4.5 | 0.8 | 1.9 | -3.2 | 0.7 | -0.8
